Screening data deposited in PubChem by Johns Hopkins Ion Channel Center.
RGS4 pot = potentiators or activators of RGS4; hit rate 0.92% among 310,000; B-score at 10 µM; HEK293 M3R/inducible RGS4, carbachol calcium flux Fluo4; stronger effect = lower value;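 active = B-score of the integrated calcium signal more than 4 SD below the library mean, with starting fluorescence not abnormally high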;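 also: negative B-score means reduced calcium response which marks RGS4 activation or potentiation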
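System – HEK293 FlpIn-TREx cells, stable M3R, doxycycline-inducible RGS4 · Reagent – ECmax carbachol challenge · Times – compound preincubation 20 min at room temperature before agonist · Technique – Fluo4 fluorescence kinetic imaging of calcium · Measure – B score of integrated Fluo4 ratio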
RGS4 block = human RGS4 inhibition; hit rate 0.45% among 310,000; HEK293 M3R/RGS4 inducible, Fluo-4 calcium flux; stronger effect = higher value; triggered by carbachol at its EC20; AID 463165; P49798; B-score at 10 µM;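 active = B-score, a plate-corrected calcium signal, over three deviations above library mean, with baseline fluorescence within five deviations of library mean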;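 also: RGS4 expression induced by doxycycline in cells with stable M3 receptor; B-score is computed from the integrated fluorescence ratio over baseline after carbachol; higher B-score means a larger calcium signal and so more RGS4 inhibition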
Target sequence (P49798 whole entry, looked up): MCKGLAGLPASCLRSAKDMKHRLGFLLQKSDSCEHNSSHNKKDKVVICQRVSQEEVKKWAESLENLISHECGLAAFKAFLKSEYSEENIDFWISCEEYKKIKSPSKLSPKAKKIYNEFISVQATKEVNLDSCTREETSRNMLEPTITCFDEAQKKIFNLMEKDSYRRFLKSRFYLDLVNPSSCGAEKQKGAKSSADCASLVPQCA
MrgX1 antag = antagonists of human MrgX1 receptor; Q96LB2; MRGX1-HEK293 calcium flux, Fluo-4, BAM8-22 antagonism; stronger effect = lower value; B-score at 10 µM; hit rate 1.3% among 310,000; AID 588676;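 active = calcium-response B-score plate-corrected more than 3 library SD below zero, starting fluorescence within 5 deviations, no agonist response on first addition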;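 also: peak minus trough fluorescence over baseline after final BAM8-22 challenge near maximal dose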
Target sequence (Q96LB2 whole entry, looked up): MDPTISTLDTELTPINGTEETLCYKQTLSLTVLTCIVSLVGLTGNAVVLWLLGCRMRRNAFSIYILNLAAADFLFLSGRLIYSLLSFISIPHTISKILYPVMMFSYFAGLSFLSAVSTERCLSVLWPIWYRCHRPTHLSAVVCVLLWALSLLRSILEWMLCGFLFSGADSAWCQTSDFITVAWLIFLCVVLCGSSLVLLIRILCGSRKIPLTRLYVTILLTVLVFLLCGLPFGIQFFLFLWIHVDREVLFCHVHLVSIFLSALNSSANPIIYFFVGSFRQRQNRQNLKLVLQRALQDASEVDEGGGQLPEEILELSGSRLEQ
MrgX1 PAM = allosterically activates human MrgX1 receptor signaling. MrgX1-HEK293, Fluo-4 calcium flux, FDSS; stronger effect = higher value. B-score at 10 µM. hit rate 0.63% among 310,000. AID 588675;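 active = plate-corrected calcium response at least 3 library SD above typical, normal starting fluorescence, not activating the receptor alone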;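 also: compound read alongside a low EC10 to EC30 dose of BAM8-22 agonist; peak minus trough fluorescence over baseline measured at the second addition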
MrgX1 ag = activates human MrgX1 receptor signaling; MrgX1-HEK293 cells, Fluo-4 calcium fluorescence, agonist mode; stronger effect = higher value; B-score at 10 µM; Q96LB2; AID 588627; hit rate 0.44% among 310,000;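 active = calcium response B-score plate-corrected fluorescence ratio at least 3 library SD, with starting fluorescence B-score inside 5 SD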
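Material – MrgX1-expressing HEK293 cells · Input – 15,000 cells seeded per well · Dosing – compound as first of three additions · Times – overnight seeding, then 1 h dark dye loading · Measured by – kinetic Fluo-4 NW fluorescence of intracellular calcium · Read-out – B-scored fluorescence response ratio · Benchmarks – positive and negative control wells on each plate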
MrgX1 allo conf = confirmation of human MrgX1 receptor positive allosteric modulators; activation (ratio percentage), % at 10 µM; AID 602413; hit rate 13% among 1,200; MrgX1-HEK293, Fluo-4 calcium fluorescence, FDSS; shares compounds with MrgX1 PAM;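 active = ratio at least 3 SD above the weak peptide control, stable starting fluorescence, no direct agonism earlier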;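 also: compound followed by low BAM8-22 agonist challenge near EC20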
MrgX1 ant reconf = reconfirmed antagonist of human MrgX1 receptor signaling; hit rate 19% among 2,300; MrgX1-HEK293, BAM8-22 calcium flux, Fluo-4; stronger effect = lower value; remaining BAM8-22 calcium response % of control (stronger effect = lower value), % at 10 µM; shares compounds with MrgX1 antag; AID 602420;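 active = remaining agonist calcium response no higher than 100% minus 3 SD of agonist-only control wells, with starting fluorescence near control levels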;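 also: agonist BAM8-22 given at a near maximal EC90 to ECmax level; peak minus minimum fluorescence divided by baseline after agonist addition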
HEK293 Ca flux = activity in parental HEK293 cells lacking MrgX1; shares compounds with MrgX1 antag; Fluo-4 calcium fluorescence, FDSS; fluorescence ratio F(max-min)/F0 at 10 µM; hit rate 2% among 4,000; AID 624111;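 active = duplicate-averaged calcium fluorescence ratio at least three times the standard deviation of buffer wells, a nonspecific response in parental cells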
HEK293 Ca counter = activity in parental HEK293 cells without MrgX1. shares compounds with MrgX1 antag. hit rate 0.4% among 4,000. fluorescence ratio F(max-min)/F0 at 10 µM. parental HEK293 calcium flux, Fluo-4 fluorescence ratio; stronger effect = higher value;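 active = calcium fluorescence ratio, averaged over duplicates, at least 3 SD of the buffer-well ratio, meaning a nonspecific response in receptor-free cells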;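 also: untransfected parental HEK293 lacking MrgX1 used as counterscreen for MrgX1 allosteric activators; fluorescence change taken during the second addition on a kinetic imager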
HEK293 Ca cntr2 = MrgX1 activator counter-screen hit in parental HEK293 cells | shares compounds with MrgX1 antag | Fluo-4 calcium fluorescence (FDSS); stronger effect = higher value | hit rate 8.7% among 4,000 | fluorescence ratio F(max-min)/F0 at 10 µM;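 active = calcium fluorescence ratio at least three times the spread of buffer wells, meaning a non-specific response in parental cells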
Numbers stand for hits; - = inactive; . = no result given. Rows were chosen to be rich in hits. Some 3.5% of all compounds tested hit in one or more screens of this group.

SMILES	RGS4 pot	RGS4 block	MrgX1 antag	MrgX1 PAM	MrgX1 ag	MrgX1 allo conf	HEK293 Ca flux	HEK293 Ca counter	HEK293 Ca cntr2	others
Cc1sc(NC(=O)c2ccccc2F)c(CN2CCCCC2)c1C	-	-	-	9.4	-	-	-	-	-
COc1ccc(/C=C/C(=O)Nc2nc(C)c(C(=O)N(C)C)s2)cc1OC	-	-	-	-	-	.	.	.	.
O=C(CCl)N(CCc1ccccc1)CCc1ccccc1	-	-	-	7.7	-	-	-	-	-
Cc1sc(NC(=O)c2ccc(F)cc2)c(CN2CCCCCC2)c1C	-	-	-	-	-	.	.	.	.
CC(O)CNc1nc2ccccc2n1CC(=O)NC12CC3CC(CC(C3)C1)C2 (stereo not given)	-	-	-	7.4	-	-	-	-	-
Cc1cccc(C(=O)Nc2nnc(SCC(=O)Nc3ccc4c(c3)oc3ccccc34)s2)c1	-	-	-11	-	-	.	-	-	-	MrgX1 ant reconf=-
CCOc1cc(/C=C2/C(=N)N3OC(C)=CC3=NC2=O)ccc1OC(=O)c1ccco1	-	-	-	-	-	.	.	.	.
Cc1ccc(S(=O)(=O)N/N=C/c2cccc3nccnc23)cc1	-	-	-	20	-	-	-	-	-
Cc1ccc(-c2ccc(/C=N\NC(=O)c3cc4c(ccc5ccccc54)o3)o2)cc1[N+](=O)[O-]	-	-	-	-	-	.	.	.	.
CCOC(=O)[C@@H]1[C@H]2COc3cc(OC)ccc3[C@@H]2N2C(=O)N(c3ccc(Br)cc3)C(=O)[C@]12C	-	-	-	-	-	.	.	.	.
COc1ccc(S(=O)(=O)c2c(O)c3ccc(C(=O)Nc4cccc(F)c4)cc3[nH]c2=O)cc1	-	-	-	17	-	-	-	-	-
COc1ccc(S(=O)(=O)NCc2ccc(C(=O)NCc3cccnc3)cc2)cc1	-	-	-	-	-	.	.	.	.
CC1CCCN(c2nc3c(c(=O)n(C)c(=O)n3C)n2Cc2ccccc2)C1 (stereo not given)	-	-	-	7.1	-	-	-	-	-
COc1ccc2c(Cl)c(C(=O)NN3CCN(C)CC3)sc2c1	-	-	-	-	-	.	.	.	.
O=C(COC(=O)c1cccs1)c1ccccc1	-	-	-	18	-	-	-	-	-
CCc1cc2c3c(c(=O)oc2cc1OC(C)C(=O)O)CCCC3 (stereo not given)	-	-	-	-	-	.	.	.	.
CCc1nnc(NC(=O)CSc2nnc(-c3cccnc3)n2C)s1	-	-	-	-	-	.	.	.	.
CC(CNS(=O)(=O)c1ccc(Cl)cc1)n1cncn1 (stereo not given)	-	-	-	-	-	.	.	.	.
CCC(C)(C)C1CCc2c(sc(NC(=O)c3ccccc3C(=O)O)c2C#N)C1 (stereo not given)	-	-	-6.4	8.4	-	-	-	-	57	MrgX1 ant reconf=-
CC(=O)Nc1ccc(NCN2C(=O)C3C4CCC(C4)C3C2=O)cc1 (stereo not given)	-	-	-	-	-	.	.	.	.
CC12COC3(C(=O)Nc4ccc(F)cc4)CC1CCC32C (stereo not given)	-	-	-	11	-	-	-	-	-
O=C(CCN1C(=O)/C(=C\c2cccs2)SC1=S)Nc1ccc(C(=O)O)cc1	-	-	-	-	-	.	.	.	.
Cc1ccc(S(=O)(=O)ON2C(=O)c3ccccc3C2=O)c(C)c1	.	.	-	36	-	-	-	-	-
Cc1cccc(C(=O)N2CCCC(CCC(=O)N3CCN(c4ccccn4)CC3)C2)c1C (stereo not given)	-	-	-	9.4	-	-	-	-	-
COc1cccc(C2=Nn3c(nnc3-c3ccccc3O)SC2)c1	-	-	-	-	-	.	.	.	.
SMILES	RGS4 pot	RGS4 block	MrgX1 antag	MrgX1 PAM	MrgX1 ag	MrgX1 allo conf	HEK293 Ca flux	HEK293 Ca counter	HEK293 Ca cntr2	others
COCCNC(=O)CN(C(=O)CCC(=O)Nc1nccs1)c1ccc2c(c1)OCO2	-	-	-	33	-	-	-	-	-
Cc1sc2ncnc(N/N=C/c3ccc(O)cc3)c2c1C	-	-	-	-	-	.	.	.	.
O=C(NC1CCCCC1)c1ccccc1C(F)(F)F	-	-	-	8.63	-	-	-	-	-
CN1/C(=C/C2CC(=O)NC2=O)C(C)(C)c2ccccc21 (stereo not given)	.	.	-	6.97	-	-	-	-	-
CC(C)(C)c1ccc(OCC(=O)NNC(=O)CCc2ccccc2)cc1	-	-	-	-	-	.	.	.	.
CC1=CSC2=NC(=O)/C(=C/c3cccc(OC(=O)c4ccco4)c3)C(=N)N12	-	-	-	29.1	-	11.6%	-	-	-
CC1(C(=O)N/N=C/c2c(F)c(F)c(F)c(F)c2F)CC1(Cl)Cl (stereo not given)	-	-	-	20	-	-	-	-	-
CCCc1ccc(OCC(=O)Nc2cc(S(=O)(=O)CC)ccc2O)cc1	-	-	-	24	-	-	-	-	-
O=C(Nc1ccc(C(=O)N2CCCC2)cc1)c1ccccc1Br	-	-	-	-	-	.	.	.	.
Cc1ccc(NC(=O)c2nc[nH]c2C(=O)N2CCC(C)CC2)cc1	-	-	-	9.1	-	-	-	-	-
NS(=O)(=O)c1ccc(CCNC(=O)CCC2COc3ccccc3O2)cc1 (stereo not given)	-	-	-	-	-	.	.	.	.
CSC1=NSC2=NC(=O)/C(=C\c3ccc(OC(=O)c4ccco4)cc3)C(=N)N12	-	-	-	41.1	-	-	-	-	-
CCOC(=O)c1c(NC(=O)Cn2nc(C(F)(F)F)cc2C)sc(C)c1C	-	-	-	-	-	.	.	.	.
COCCNC(=O)NC(=O)CN1CCCc2ccccc21	-	-	-	-	-	.	.	.	.
COc1ccc(OC)c(CN2CCN(Cc3cc(=O)oc4cc(O)ccc34)CC2)c1	-	-	-	-	-	.	.	.	.
CCc1nnc(NC(=O)c2cc(-c3ccccn3)nc3ccc(Br)cc23)s1	-	-	-	-	-	.	.	.	.
CCN(CC)C(=O)c1cc2sc3ccccc3c2s1	-	-	-	9.13	-	-	-	-	-
Cc1ccc(NC(=O)c2ccc3c(c2)C(=O)N(c2cc(C)ccc2C)C3=O)nc1	-	-	-	-	-	.	.	.	.
Cc1ccc(C(=O)NCC2CCCN2S(=O)(=O)c2cccs2)cc1C (stereo not given)	-	-	-	-	-	.	.	.	.
O=C(COc1ccccc1Br)NC1CCCC1	-	-	-	7.3	-	-	-	-	-
